Source: ChEMBL document CHEMBL1134500, “Investigations of new lead structures for the design of selective estrogen receptor modulators” (J Med Chem, 2001)

Assays:
[1] = target: T1, Estrogen receptor (Homo sapiens) (UniProt P03372); assay: Transcriptional activation in MCF-7-2a cells expressing estrogen receptor alpha at 10e-6 M; format: functional, cell-based
T1 sequence (whole entry): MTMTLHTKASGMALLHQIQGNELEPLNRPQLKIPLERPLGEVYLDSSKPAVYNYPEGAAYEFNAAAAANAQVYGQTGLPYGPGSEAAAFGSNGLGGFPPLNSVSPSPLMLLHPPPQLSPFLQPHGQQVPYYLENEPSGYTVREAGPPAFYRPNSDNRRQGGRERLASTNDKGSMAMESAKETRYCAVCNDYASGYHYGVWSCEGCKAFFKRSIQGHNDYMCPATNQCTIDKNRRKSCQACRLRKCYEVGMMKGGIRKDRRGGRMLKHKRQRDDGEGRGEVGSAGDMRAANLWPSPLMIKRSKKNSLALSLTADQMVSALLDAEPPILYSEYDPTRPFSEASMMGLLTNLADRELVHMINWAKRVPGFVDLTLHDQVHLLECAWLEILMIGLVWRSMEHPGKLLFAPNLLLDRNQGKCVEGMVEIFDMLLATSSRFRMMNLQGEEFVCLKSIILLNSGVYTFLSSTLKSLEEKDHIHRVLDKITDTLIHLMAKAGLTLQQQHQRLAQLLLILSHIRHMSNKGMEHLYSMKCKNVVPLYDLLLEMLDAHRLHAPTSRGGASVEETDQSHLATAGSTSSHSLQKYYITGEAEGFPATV
Outline: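 MCF-7-2a cells were precultured one week in DMEM with L-glutamine, antibiotics and dextran/charcoal-treated BCS (50 mL/L), then seeded in six-well plates. After 24 h compounds were added (10^-5 to 10^-10 M final) and cells incubated 50 h, then lysed 20 min at room temperature. Luciferase luminescence (RLU) was read for 10 s and normalized to Bradford protein.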

[2] = target: Estrogen receptor (Bos taurus) (UniProt Q9XSB5+P49884); assay: Displacement of 17-beta-[3H]-estradiol from estrogen receptor relative to 17-beta-estradiol; format: protein assay
Outline: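 Competitive binding with calf uterine cytosol as receptor source and 17β-[3H]estradiol (0.723 pmol per tube) as tracer. Compounds were dissolved in ethanol, diluted in TRIS buffer to six to eight concentrations and incubated overnight at 4 °C. Free ligand was removed with dextran-charcoal (90 min, 4 °C), then supernatant was scintillation counted. Nonspecific binding was set with 2 nmol estradiol. RBA = ratio of 50%-inhibiting concentrations (estradiol/sample) × 100%.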

SMILES | Activation [1] [%] | RBA [2] [%]
COc1ccc([C@H]2N=CN[C@H]2c2c(Cl)cc(OC)cc2Cl)c(Cl)c1 | 6 | 0
COc1ccc(-c2[nH]cnc2-c2c(Cl)cc(OC)cc2Cl)c(Cl)c1 | 6 | 0
COc1ccc([C@H]2NCCN[C@H]2c2c(Cl)cc(OC)cc2Cl)c(Cl)c1 | 3 | 0
Oc1ccc([C@H]2NCCN[C@H]2c2c(Cl)cc(O)cc2Cl)c(Cl)c1 | 20 | < 0.02
Oc1ccc(-c2[nH]cnc2-c2c(Cl)cc(O)cc2Cl)c(Cl)c1 | 27 | 0.1
N[C@H](c1ccc(O)cc1Cl)[C@@H](N)c1c(Cl)cc(O)cc1Cl | 98 | 1.5
COc1ccc([C@@H](N)[C@@H](N)c2c(Cl)cc(OC)cc2Cl)c(Cl)c1 | 0 | 0
